# Source: ChEMBL document CHEMBL1125212, “Dual-action cephalosporins: cephalosporin 3'-quinolone carbamates” (J Med Chem, 1991)
# Columns and labels:
# Citrobacter freundii = test: The compound was tested in vitro for minimum inhibitory concentration against Citrobacter Freundii BS-16; assay type: functional
# Method in brief: (§1)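 Agar dilution on Mueller-Hinton agar using 2-fold serial dilutions, giving final 128 to 0.0156 μg/mL (extended to 0.000977 μg/mL where needed). Inoculum was overnight broth culture diluted 100-fold, about 3×10^4 CFU/spot, applied by replicator. MIC read after overnight incubation at 36 °C.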
# Escherichia coli [1] = test: The compound was tested in vitro for minimum inhibitory concentration against Escherichia coli ATCC 25922; assay type: functional; method in brief: as §1
# Escherichia coli [2] = test: Minimum inhibitory concentration required to inhibit the activity of Escherichia coli ATCC 25922; assay type: functional; method in brief: as §1
# Escherichia coli [3] = test: Minimum inhibitory concentration required to inhibit the activity of Escherichia coli UB1005; assay type: functional; method in brief: as §1
# Escherichia coli [4] = test: Minimum inhibitory concentration for inhibition of [14C]- Pen G binding to Escherichia coli UB1005; assay type: functional
# Method in brief: (§2)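 Membranes from sonicated E. coli UB1005 were solubilized. Binding to penicillin-binding proteins was measured as inhibition of [14C]penicillin G binding.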
# Escherichia coli [5] = test: The compound was tested in vitro for minimum inhibitory concentration against Escherichia coli 257; assay type: functional; method in brief: as §1
# Enterococcus faecalis = test: The compound was tested in vitro for minimum inhibitory concentration against Enterococcus faecalis ATCC 29212; assay type: functional; method in brief: as §1
# Escherichia coli [6] = test: The compound was tested in vitro for minimum inhibitory concentration against Escherichia coli TEM-1; assay type: functional; method in brief: as §1
# Enterobacter cloacae = test: The compound was tested in vitro for minimum inhibitory concentration against Enterobacter cloacae P99; assay type: functional
# Escherichia coli [7] = test: Inhibitory activity on replicative DNA biosynthesis in Escherichia coli H560 (permeabilised cells); assay type: functional, organism-based
# Method in brief: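 E. coli H560 cells permeabilized with toluene. ATP-dependent incorporation of [3H]thymidine into trichloroacetic acid-insoluble material was measured. IC50 taken as the concentration giving 50% inhibition.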
# Micrococcus luteus = test: The compound was tested in vitro for minimum inhibitory concentration against Micrococcus luteus ATCC 9341; assay type: functional; method in brief: as §1
# Proteus mirabilis = test: The compound was tested in vitro for minimum inhibitory concentration against Proteus mirabilis 90; assay type: functional
# Method in brief: (§3)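 Proteus MICs by agar dilution on Mueller-Hinton medium containing 3% agar. Serial 2-fold dilutions gave final 128 to 0.0156 μg/mL (further to 0.000977 μg/mL). Inoculum was overnight broth diluted 100-fold, about 3×10^4 CFU/spot. Plates read after overnight incubation at 36 °C.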
# Pseudomonas aeruginosa [8] = test: The compound was tested in vitro for minimum inhibitory concentration against Pseudomonas aeruginosa 18S/H; assay type: functional; method in brief: as §1
# Escherichia coli [9] = test: The compound was evaluated for the inhibition of [14C]- Pen G binding to Escherichia coli UB1005 penicillin-binding protein 1a 90 kDa.; method in brief: as §2
# Escherichia coli [10] = test: The compound was evaluated for the inhibition of [14C]- Pen G binding to Escherichia coli UB1005 penicillin-binding protein 1b 90 kDa.; method in brief: as §2
# Escherichia coli [11] = test: The compound was evaluated for the inhibition of [14C]- Pen G binding to Escherichia coli UB1005 penicillin-binding protein 2 66 kDa.; method in brief: as §2
# Escherichia coli [12] = test: The compound was evaluated for the inhibition of [14C]- Pen G binding to Escherichia coli UB1005 penicillin-binding protein 3 60 kDa.; method in brief: as §2
# Pseudomonas aeruginosa [13] = test: The compound was tested in vitro for minimum inhibitory concentration against Pseudomonas aeruginosa 8780; assay type: functional; method in brief: as §1
# Proteus vulgaris = test: The compound was tested in vitro for minimum inhibitory concentration against Proteus vulgaris 1028 BC; assay type: functional; method in brief: as §3
# Staphylococcus aureus [14] = test: The compound was tested in vitro for minimum inhibitory concentration against Staphylococcus aureus 67-0; assay type: functional; method in brief: as §1
# Staphylococcus aureus [15] = test: (§4) The compound was tested in vitro for minimum inhibitory concentration against Staphylococcus aureus 753; assay type: functional; method in brief: as §1
# Streptococcus pyogenes = test: The compound was tested in vitro for minimum inhibitory concentration against Streptococcus pyogenes; assay type: functional
# Method in brief: (§5)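 Streptococci tested by agar dilution on brain heart infusion agar with 20 units/mL bovine liver catalase. Final drug range 128 to 0.0156 μg/mL by 2-fold steps, extended to 0.000977 μg/mL when required. Inoculum about 3×10^4 CFU/spot from overnight broth diluted 100-fold. MIC after overnight incubation at 36 °C.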
# Serratia marcescens = test: The compound was tested in vitro for minimum inhibitory concentration against Serratia marcescens 1071; assay type: functional; method in brief: as §1
# Streptococcus pneumoniae = test: The compound was tested in vitro for minimum inhibitory concentration against Streptococcus pneumoniae 6301; assay type: functional; method in brief: as §5
# Staphylococcus aureus [16] = test: The compound was tested in vitro for minimum inhibitory concentration against Staphylococcus aureus smith; assay type: functional; method in brief: as §1
# Klebsiella pneumoniae = test: The compound was tested in vitro for minimum inhibitory concentration against Klebsiella pneumoniae A; assay type: functional; method in brief: as §1
# Staphylococcus aureus [17] = test: as §4; assay type: functional, staphylococcus aureus smith; method in brief: as §1
structure (smiles),measurement,setting,value
N#CCC(=O)N[C@@H]1C(=O)N2C(C(=O)O)=C(COC(=O)N3CCN(c4cc5c(cc4F)c(=O)c(C(=O)O)cn5C4CC4)CC3)CS[C@H]12,MIC,Citrobacter freundii,0.063 µg/mL
same,MIC,Escherichia coli [1],0.063 µg/mL
same,MIC,Escherichia coli [2],0.06 µg/mL
same,MIC,Escherichia coli [3],1 µg/mL
same,MIC,Escherichia coli [4],1 µg/mL
same,MIC,Escherichia coli [5],0.063 µg/mL
same,MIC,Enterococcus faecalis,4 µg/mL
same,MIC,Escherichia coli [6],0.063 µg/mL
same,MIC,Enterobacter cloacae,< 0.016 µg/mL
same,IC50,Escherichia coli [7],1 µg/mL
same,MIC,Micrococcus luteus,0.125 µg/mL
same,MIC,Proteus mirabilis,0.5 µg/mL
same,MIC,Pseudomonas aeruginosa [8],0.5 µg/mL
same,Inhibitory concentration,Escherichia coli [9],> 100 µg/mL
same,Inhibitory concentration,Escherichia coli [10],> 100 µg/mL
same,Inhibitory concentration,Escherichia coli [11],> 100 µg/mL
same,Inhibitory concentration,Escherichia coli [12],100 µg/mL
same,MIC,Pseudomonas aeruginosa [13],1 µg/mL
same,MIC,Proteus vulgaris,0.031 µg/mL
same,MIC,Staphylococcus aureus [14],2 µg/mL
same,MIC,Staphylococcus aureus [15],1 µg/mL
same,MIC,Streptococcus pyogenes,0.031 µg/mL
same,MIC,Serratia marcescens,0.125 µg/mL
same,MIC,Streptococcus pneumoniae,0.031 µg/mL
same,MIC,Staphylococcus aureus [16],0.25 µg/mL
same,MIC,Klebsiella pneumoniae,0.125 µg/mL
CC(=O)OCC1=C(C(=O)O)N2C(=O)[C@@H](NC(=O)COc3ccccc3)[C@H]2SC1,MIC,Citrobacter freundii,> 128 µg/mL
same,MIC,Escherichia coli [1],128 µg/mL
same,MIC,Escherichia coli [4],> 128 µg/mL
same,MIC,Escherichia coli [5],64 µg/mL
same,MIC,Enterococcus faecalis,32 µg/mL
same,MIC,Escherichia coli [6],128 µg/mL
same,MIC,Enterobacter cloacae,> 128 µg/mL
same,MIC,Micrococcus luteus,0.125 µg/mL
same,MIC,Proteus mirabilis,32 µg/mL
same,MIC,Pseudomonas aeruginosa [8],> 128 µg/mL
same,Inhibitory concentration,Escherichia coli [9],0.5 µg/mL
same,Inhibitory concentration,Escherichia coli [10],100 µg/mL
same,Inhibitory concentration,Escherichia coli [11],> 100 µg/mL
same,Inhibitory concentration,Escherichia coli [12],10 µg/mL
same,MIC,Pseudomonas aeruginosa [13],> 128 µg/mL
same,MIC,Proteus vulgaris,> 128 µg/mL
same,MIC,Staphylococcus aureus [14],128 µg/mL
same,MIC,Staphylococcus aureus [17],128 µg/mL
same,MIC,Streptococcus pyogenes,0.125 µg/mL
same,MIC,Serratia marcescens,> 128 µg/mL
same,MIC,Streptococcus pneumoniae,0.125 µg/mL
same,MIC,Staphylococcus aureus [16],0.063 µg/mL
same,MIC,Klebsiella pneumoniae,128 µg/mL
O=CN[C@@H]1C(=O)N2C(C(=O)O)=C(COC(=O)N3CCN(c4cc5c(cc4F)c(=O)c(C(=O)O)cn5C4CC4)CC3)CS[C@H]12,MIC,Escherichia coli [1],0.063 µg/mL
same,MIC,Escherichia coli [2],0.06 µg/mL
same,MIC,Escherichia coli [3],2 µg/mL
same,MIC,Escherichia coli [4],2 µg/mL
same,MIC,Escherichia coli [5],0.063 µg/mL
same,MIC,Enterococcus faecalis,4 µg/mL
same,MIC,Escherichia coli [6],0.063 µg/mL
same,MIC,Enterobacter cloacae,0.031 µg/mL
same,IC50,Escherichia coli [7],0.5 µg/mL
same,MIC,Micrococcus luteus,0.5 µg/mL
same,MIC,Proteus mirabilis,1 µg/mL
same,MIC,Pseudomonas aeruginosa [8],1 µg/mL
same,Inhibitory concentration,Escherichia coli [9],> 100 µg/mL
same,Inhibitory concentration,Escherichia coli [10],> 100 µg/mL
same,Inhibitory concentration,Escherichia coli [11],> 100 µg/mL
same,Inhibitory concentration,Escherichia coli [12],100 µg/mL
same,MIC,Pseudomonas aeruginosa [13],2 µg/mL
same,MIC,Proteus vulgaris,0.063 µg/mL
same,MIC,Staphylococcus aureus [14],4 µg/mL
same,MIC,Staphylococcus aureus [15],1 µg/mL
same,MIC,Streptococcus pyogenes,0.125 µg/mL
same,MIC,Serratia marcescens,0.125 µg/mL
same,MIC,Streptococcus pneumoniae,0.063 µg/mL
same,MIC,Staphylococcus aureus [16],0.5 µg/mL
same,MIC,Klebsiella pneumoniae,0.25 µg/mL
Nc1nc(/C(=N/OCC(=O)O)C(=O)N[C@@H]2C(=O)N3C(C(=O)O)=C(COC(=O)N4CCN(c5cc6c(cc5F)c(=O)c(C(=O)O)cn6C5CC5)CC4)CS[C@H]23)cs1,MIC,Citrobacter freundii,0.125 µg/mL
same,MIC,Escherichia coli [1],0.031 µg/mL
same,MIC,Escherichia coli [2],0.03 µg/mL
same,MIC,Escherichia coli [3],1 µg/mL
same,MIC,Escherichia coli [4],1 µg/mL
same,MIC,Escherichia coli [5],0.031 µg/mL
same,MIC,Enterococcus faecalis,1 µg/mL
same,MIC,Escherichia coli [6],0.063 µg/mL
same,MIC,Enterobacter cloacae,0.063 µg/mL
same,IC50,Escherichia coli [7],1.7 µg/mL
same,MIC,Micrococcus luteus,0.5 µg/mL
same,MIC,Proteus mirabilis,0.125 µg/mL
same,MIC,Pseudomonas aeruginosa [8],1 µg/mL
same,Inhibitory concentration,Escherichia coli [9],100 µg/mL
same,Inhibitory concentration,Escherichia coli [10],10 µg/mL
same,Inhibitory concentration,Escherichia coli [11],> 100 µg/mL
same,Inhibitory concentration,Escherichia coli [12],< 0.1 µg/mL
same,MIC,Pseudomonas aeruginosa [13],1 µg/mL
same,MIC,Proteus vulgaris,0.125 µg/mL
same,MIC,Staphylococcus aureus [14],4 µg/mL
same,MIC,Staphylococcus aureus [15],4 µg/mL
same,MIC,Streptococcus pyogenes,0.063 µg/mL
same,MIC,Serratia marcescens,0.25 µg/mL
same,MIC,Streptococcus pneumoniae,0.125 µg/mL
same,MIC,Staphylococcus aureus [16],0.5 µg/mL
same,MIC,Klebsiella pneumoniae,0.125 µg/mL
